Laboratory results reported in ChEMBL document CHEMBL4219167, “Disulfiram-based disulfides as narrow-spectrum antibacterial agents” (Bioorg Med Chem Lett, 2018).
≈ marks a conversion by molar mass, not a printed value.

Key:
[1] = test system: Yersinia pestis; experiment: Antibacterial activity against Yersinia pestis Kim D2 after 20 hrs by broth microdilution assay; type: functional; conditions: Kim D2, 20 h
[2] = test system: Corynebacterium striatum; experiment: Antibacterial activity against Corynebacterium striatum FS-1 after 20 hrs by broth microdilution assay; type: functional; conditions: FS-1, 20 h
[3] = test system: Shigella dysenteriae; experiment: Antibacterial activity against Shigella dysenteriae Newcastle 1934 after 20 hrs by broth microdilution assay; type: functional; conditions: Newcastle 1934, 20 h
In short: (§1)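 Medium is tryptic soy broth, 37°C. Overnight culture is adjusted to 0.5 McFarland, diluted 1:100 and exposed to serial dilutions (test agents from 1 mM or 1 mg/mL DMSO stocks; control antibiotics in water). Incubation lasts 20 h. MIC is the lowest concentration with no visible growth.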

[4] = test system: Vibrio cholerae; experiment: Antibacterial activity against Vibrio cholerae TS D4 after 20 hrs by Todd Hewitt broth broth microdilution method; type: functional; conditions: TS D4, 20 h
[5] = test system: Burkholderia multivorans; experiment: Antibacterial activity against Burkholderia multivorans CF2 after 20 hrs by broth microdilution assay; type: functional; conditions: CF2, 20 h; in short: as §1
[6] = test system: Staphylococcus aureus; experiment: Antibacterial activity against vancomycin-resistant Staphylococcus aureus HIP14300 after 20 hrs by broth microdilution assay; type: functional; conditions: HIP14300, 20 h
[7] = test system: Staphylococcus aureus; experiment: Antibacterial activity against vancomycin-intermediate resistant Staphylococcus aureus AR-217 after 20 hrs by broth microdilution assay; type: functional; conditions: AR-217, 20 h
[8] = test system: Acinetobacter baumannii; experiment: Antibacterial activity against Acinetobacter baumannii AB5075 after 20 hrs by broth microdilution assay; type: functional; conditions: AB5075, 20 h
[9] = test system: Micrococcus luteus; experiment: Antibacterial activity against Micrococcus luteus SK58 after 20 hrs by broth microdilution assay; type: functional; conditions: SK58, 20 h
[10] = test system: Citrobacter freundii; experiment: Antibacterial activity against Citrobacter freundii 4_7_47CFAA after 20 hrs by broth microdilution assay; type: functional
In short: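 Brucella broth, 37°C, 5% CO2. Inoculum is 0.5 McFarland diluted 1:100, with serial drug dilutions from DMSO stocks (1 mM or 1 mg/mL) and control antibiotics in water.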

[11] = test system: Pseudomonas aeruginosa; experiment: Antibacterial activity against Pseudomonas aeruginosa ATCC 15442 after 20 hrs by broth microdilution assay; type: functional; conditions: ATCC 15442, 20 h; in short: as §1
[12] = test system: Staphylococcus aureus; experiment: Antibacterial activity against methicillin-resistant Staphylococcus aureus COL after 20 hrs by broth microdilution assay; type: functional
[13] = test system: Burkholderia cepacia; experiment: Antibacterial activity against Burkholderia cepacia UCB 717 after 20 hrs by broth microdilution assay; type: functional; conditions: UCB 717, 20 h; in short: as §1
[14] = test system: Salmonella typhi; experiment: Antibacterial activity against Salmonella typhi Ty2 after 20 hrs by Todd Hewitt broth broth microdilution method; type: functional, Salmonella enterica subsp. enterica serovar Typhi str. Ty2; conditions: Salmonella enterica
[15] = test system: Yersinia pseudotuberculosis; experiment: Antibacterial activity against Yersinia pseudotuberculosis P61 after 20 hrs by broth microdilution assay; type: functional; conditions: P61, 20 h
In short: (§2)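 Yersinia cultured in tryptic soy broth at 28°C. A 0.5 McFarland suspension diluted 1:100 receives serial dilutions of agents from 1 mM or 1 mg/mL DMSO stocks; control antibiotics are in water.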

[16] = test system: Yersinia pestis; experiment: Antibacterial activity against Yersinia pestis Kuma D7 after 20 hrs by broth microdilution assay; type: functional; conditions: Kuma D7, 20 h
[17] = test system: Yersinia enterocolitica; experiment: Antibacterial activity against Yersinia enterocolitica WA-314 after 20 hrs by broth microdilution assay; type: functional; conditions: WA-314, 20 h; in short: as §2
[18] = test system: Staphylococcus epidermidis; experiment: Antibacterial activity against vancomycin-intermediate resistant Staphylococcus epidermidis NRS6 after 20 hrs by broth microdilution assay; type: functional; conditions: NRS6, 20 h
[19] = test system: Escherichia coli; experiment: Antibacterial activity against Escherichia coli DC10B after 20 hrs by broth microdilution assay; type: functional; in short: as §1
[20] = test system: Francisella tularensis; experiment: Antibacterial activity against Francisella tularensis Utah 112 after 20 hrs by broth microdilution assay; type: functional; conditions: Utah 112, 20 h
[21] = test system: Enterococcus faecium; experiment: Antibacterial activity against vancomycin-resistant Enterococcus faecium ATCC 700221 after 20 hrs by broth microdilution assay; type: functional; conditions: ATCC 700221, 20 h
In short: (§3)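 Brain heart infusion broth at 37°C; E. faecium under 5% CO2. Cells at 0.5 McFarland are diluted 1:100 and exposed to serial dilutions (DMSO stocks 1 mM or 1 mg/mL; controls in water).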

[22] = test system: Streptococcus pyogenes; experiment: Antibacterial activity against Streptococcus pyogenes H293 after 20 hrs by broth microdilution assay; type: functional; conditions: H293, 20 h
[23] = test system: Bacillus cereus; experiment: Antibacterial activity against Bacillus cereus Gibson 971 after 20 hrs by broth microdilution assay; type: functional; conditions: Gibson 971, 20 h
[24] = test system: Proteus mirabilis; experiment: Antibacterial activity against Proteus mirabilis HM-752 after 20 hrs by broth microdilution assay; type: functional; conditions: HM-752, 20 h; in short: as §1
[25] = test system: Listeria monocytogenes; experiment: Antibacterial activity against Listeria monocytogenes Gibson after 20 hrs by broth microdilution assay; type: functional; in short: as §3
[26] = test system: Streptococcus pneumoniae; experiment: Antibacterial activity against Streptococcus pneumoniae TCH8431 after 20 hrs by broth microdilution assay; type: functional; conditions: TCH8431, 20 h
[27] = test system: Streptococcus agalactiae; experiment: Antibacterial activity against Streptococcus agalactiae SGBS005 after 20 hrs by broth microdilution assay; type: functional; conditions: SGBS005, 20 h
[28] = test system: Bacillus anthracis; experiment: Antibacterial activity against Bacillus anthracis Ames 35 after 20 hrs by broth microdilution assay; type: functional; conditions: Ames 35, 20 h
[29] = test system: Klebsiella pneumoniae; experiment: Antibacterial activity against Klebsiella pneumoniae 700603 after 20 hrs by broth microdilution assay; type: functional; conditions: Klebsiella pneumoniae, 700603, 20 h; in short: as §1
[30] = test system: Bacillus anthracis; experiment: Antibacterial activity against Bacillus anthracis Weybridge after 20 hrs by broth microdilution assay; type: functional
[31] = test system: Bacillus anthracis; experiment: Antibacterial activity against Bacillus anthracis Sterne 34F2 after 20 hrs by broth microdilution assay; type: functional; conditions: Sterne 34F2, 20 h
[32] = test system: Brucella neotomae; experiment: Antibacterial activity against Brucella neotomae 5K33 after 20 hrs by broth microdilution assay; type: functional; conditions: 5K33, 20 h
[33] = test system: Rhodococcus erythropolis; experiment: Antibacterial activity against Rhodococcus erythropolis SK121 after 20 hrs by broth microdilution assay; type: functional; conditions: SK121, 20 h
In short: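 R. erythropolis grown in brain heart infusion broth at 30°C. A 0.5 McFarland suspension diluted 1:100 is treated with serial dilutions from 1 mM or 1 mg/mL DMSO stocks; control antibiotics are in water.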

[34] = test system: Bacillus anthracis; experiment: Antibacterial activity against Bacillus anthracis UM23-1 after 20 hrs by broth microdilution assay; type: functional; conditions: UM23-1, 20 h

Row | Compound | MIC [1] [µM] | MIC [2] [µM] | MIC [3] [µM] | MIC [4] [µM] | MIC [5] [µM] | MIC [6] [µM] | MIC [7] [µM] | MIC [8] [µM] | MIC [9] [µM] | MIC [10] [µM] | MIC [11] [µM] | MIC [12] [µM] | MIC [13] [µM] | MIC [14] [µM] | MIC [15] [µM] | MIC [16] [µM] | MIC [17] [µM] | MIC [18] [µM] | MIC [19] [µM] | MIC [20] [µM] | also measured
1 | CCCCCSSC(=S)N(CC)CC | 32 (≈ 8.05 µg/mL) | 32 (≈ 8.05 µg/mL) | > 32 | > 32 | > 32 | 16 (≈ 4.02 µg/mL) | 8 (≈ 2.01 µg/mL) | > 32 | 16 (≈ 4.02 µg/mL) | > 32 | > 32 | 16 (≈ 4.02 µg/mL) | > 32 | > 32 | > 32 | 32 (≈ 8.05 µg/mL) | > 32 | 8 (≈ 2.01 µg/mL) | > 32 | 32 (≈ 8.05 µg/mL) | MIC [21]: > 32 µM; MIC [22]: > 32 µM; MIC [23]: 1 µM (≈ 0.251 µg/mL); MIC [24]: > 32 µM; MIC [25]: 8 µM (≈ 2.01 µg/mL); MIC [26]: > 32 µM; MIC [27]: > 32 µM; MIC [28]: 4 µM (≈ 1.01 µg/mL); MIC [29]: > 32 µM; MIC [30]: 8 µM (≈ 2.01 µg/mL); MIC [31]: 4 µM (≈ 1.01 µg/mL); MIC [32]: 32 µM (≈ 8.05 µg/mL); MIC [33]: 16 µM (≈ 4.02 µg/mL); MIC [34]: 4 µM (≈ 1.01 µg/mL)
2 | CCCCCCCSSC(=S)N(CC)CC | 32 (≈ 8.95 µg/mL) | 16 (≈ 4.47 µg/mL) | > 32 | > 32 | > 32 | 4 (≈ 1.12 µg/mL) | 2 (≈ 0.559 µg/mL) | > 32 | 16 (≈ 4.47 µg/mL) | > 32 | > 32 | 4 (≈ 1.12 µg/mL) | > 32 | > 32 | > 32 | 32 (≈ 8.95 µg/mL) | > 32 | 4 (≈ 1.12 µg/mL) | > 32 | 16 (≈ 4.47 µg/mL) | MIC [21]: 8 µM (≈ 2.24 µg/mL); MIC [22]: 16 µM (≈ 4.47 µg/mL); MIC [23]: 1 µM (≈ 0.28 µg/mL); MIC [24]: > 32 µM; MIC [25]: 4 µM (≈ 1.12 µg/mL); MIC [26]: 32 µM (≈ 8.95 µg/mL); MIC [27]: > 32 µM; MIC [28]: 4 µM (≈ 1.12 µg/mL); MIC [29]: > 32 µM; MIC [30]: 2 µM (≈ 0.559 µg/mL); MIC [31]: 2 µM (≈ 0.559 µg/mL); MIC [32]: > 32 µM; MIC [33]: 16 µM (≈ 4.47 µg/mL); MIC [34]: 1 µM (≈ 0.28 µg/mL)
